Source: ChEMBL document CHEMBL6114937, “Synthesis and anti-tumor activity of new benzofuran-based chalcone derivatives as potent VEGFR-2 inhibitors” (RSC Med Chem, 2025)
One block for each compound: values may come before it.

Key:
HeLa = test: Cytotoxicity against human HeLa cells assessed as inhibition of cell viability incubated for 48 hrs by MTT assay; format: functional, cell-based
Outline: (§1)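 Log-phase cells seeded at 5 × 10^4 cells per mL in 96-well plates, cultured overnight at 37 °C, 5% CO2, then treated at 100, 50, 25, 12.5 and 6.25 μmol L−1, triplicate wells per concentration, for 48 h. MTT (20 μL of 5 mg ml−1) added for 4 h; after centrifugation the medium was removed and the formazan dissolved in DMSO. A570 was read and IC50 calculated. Cisplatin served as positive control.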

HCC1806 [1] = test: Cytotoxicity against human HCC1806 cells assessed as inhibition of cell viability incubated for 48 hrs by MTT assay; format: functional, cell-based; conditions: HCC1806, 48 h; outline: as §1
A549 = test: Cytotoxicity against human A549 cells assessed as inhibition of cell viability incubated for 48 hrs by MTT assay; format: functional, cell-based; conditions: A549, 48 h; outline: as §1
[2] = target: Vascular endothelial growth factor receptor 2 (Homo sapiens) (UniProt P35968); test: Inhibition of VEGFR-2 (unknown origin) at 100 uM incubated for 90 mins by Kinase-Glo MAX reagent based luminescence analysis relative to control
Outline: (§2)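 A VEGFR-2 (KDR) kinase kit was used. Compound was made in DMSO and diluted in 1× kinase buffer 1, with matched DMSO in all wells. Master mix and compound were combined, and the reaction was started with diluted VEGFR-2 kinase, then incubated at 30 °C for 45 min. Kinase-Glo MAX reagent was added for 15 min at room temperature before luminescence was read. Blank and positive-control wells were included.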

HCC1806 [3] = test: Induction of apoptosis in human HCC1806 cells assessed as proportion of late apoptotic cells at 6 uM incubated for 24 hrs by AnnexinV-FITC/PI staining based flow cytometry (reference value: 5.29 %); format: functional
HCC1806 [4] = test: Induction of apoptosis in human HCC1806 cells assessed as proportion of early apoptotic cells at 3 uM incubated for 24 hrs by AnnexinV-FITC/PI staining based flow cytometry (reference value: 5.32 %); format: functional
HCC1806 [5] = test: Induction of apoptosis in human HCC1806 cells assessed as proportion of late apoptotic cells at 3 uM incubated for 24 hrs by AnnexinV-FITC/PI staining based flow cytometry (reference value: 5.29 %); format: functional
HCC1806 [6] = test: Induction of apoptosis in human HCC1806 cells assessed as proportion of viable cells at 6 uM incubated for 24 hrs by AnnexinV-FITC/PI staining based flow cytometry (reference value: 86.0 %); format: functional
[7] = target: Vascular endothelial growth factor receptor 2 (Homo sapiens) (UniProt P35968); test: Inhibition of VEGFR-2 (unknown origin) at 25 uM incubated for 90 mins by Kinase-Glo MAX reagent based luminescence analysis relative to control; outline: as §2
HCC1806 [8] = test: Induction of apoptosis in human HCC1806 cells assessed as proportion of necrotic cells at 6 uM incubated for 24 hrs by AnnexinV-FITC/PI staining based flow cytometry (reference value: 3.40 %); format: functional
HCC1806 [9] = test: Induction of apoptosis in human HCC1806 cells assessed as proportion of early apoptotic cells at 6 uM incubated for 24 hrs by AnnexinV-FITC/PI staining based flow cytometry (reference value: 5.32 %); format: functional
[10] = target: Vascular endothelial growth factor receptor 2 (Homo sapiens) (UniProt P35968); test: Inhibition of VEGFR-2 (unknown origin) at 50 uM incubated for 90 mins by Kinase-Glo MAX reagent based luminescence analysis relative to control
HCC1806 [11] = test: Induction of apoptosis in human HCC1806 cells assessed as proportion of necrotic cells at 3 uM incubated for 24 hrs by AnnexinV-FITC/PI staining based flow cytometry (reference value: 3.40 %); format: functional
HCC1806 [12] = test: Induction of apoptosis in human HCC1806 cells assessed as proportion of viable cells at 3 uM incubated for 24 hrs by AnnexinV-FITC/PI staining based flow cytometry (reference value: 86.0 %); format: functional

Vascular endothelial growth factor receptor 2 (Homo sapiens), sequence (P35968 whole entry): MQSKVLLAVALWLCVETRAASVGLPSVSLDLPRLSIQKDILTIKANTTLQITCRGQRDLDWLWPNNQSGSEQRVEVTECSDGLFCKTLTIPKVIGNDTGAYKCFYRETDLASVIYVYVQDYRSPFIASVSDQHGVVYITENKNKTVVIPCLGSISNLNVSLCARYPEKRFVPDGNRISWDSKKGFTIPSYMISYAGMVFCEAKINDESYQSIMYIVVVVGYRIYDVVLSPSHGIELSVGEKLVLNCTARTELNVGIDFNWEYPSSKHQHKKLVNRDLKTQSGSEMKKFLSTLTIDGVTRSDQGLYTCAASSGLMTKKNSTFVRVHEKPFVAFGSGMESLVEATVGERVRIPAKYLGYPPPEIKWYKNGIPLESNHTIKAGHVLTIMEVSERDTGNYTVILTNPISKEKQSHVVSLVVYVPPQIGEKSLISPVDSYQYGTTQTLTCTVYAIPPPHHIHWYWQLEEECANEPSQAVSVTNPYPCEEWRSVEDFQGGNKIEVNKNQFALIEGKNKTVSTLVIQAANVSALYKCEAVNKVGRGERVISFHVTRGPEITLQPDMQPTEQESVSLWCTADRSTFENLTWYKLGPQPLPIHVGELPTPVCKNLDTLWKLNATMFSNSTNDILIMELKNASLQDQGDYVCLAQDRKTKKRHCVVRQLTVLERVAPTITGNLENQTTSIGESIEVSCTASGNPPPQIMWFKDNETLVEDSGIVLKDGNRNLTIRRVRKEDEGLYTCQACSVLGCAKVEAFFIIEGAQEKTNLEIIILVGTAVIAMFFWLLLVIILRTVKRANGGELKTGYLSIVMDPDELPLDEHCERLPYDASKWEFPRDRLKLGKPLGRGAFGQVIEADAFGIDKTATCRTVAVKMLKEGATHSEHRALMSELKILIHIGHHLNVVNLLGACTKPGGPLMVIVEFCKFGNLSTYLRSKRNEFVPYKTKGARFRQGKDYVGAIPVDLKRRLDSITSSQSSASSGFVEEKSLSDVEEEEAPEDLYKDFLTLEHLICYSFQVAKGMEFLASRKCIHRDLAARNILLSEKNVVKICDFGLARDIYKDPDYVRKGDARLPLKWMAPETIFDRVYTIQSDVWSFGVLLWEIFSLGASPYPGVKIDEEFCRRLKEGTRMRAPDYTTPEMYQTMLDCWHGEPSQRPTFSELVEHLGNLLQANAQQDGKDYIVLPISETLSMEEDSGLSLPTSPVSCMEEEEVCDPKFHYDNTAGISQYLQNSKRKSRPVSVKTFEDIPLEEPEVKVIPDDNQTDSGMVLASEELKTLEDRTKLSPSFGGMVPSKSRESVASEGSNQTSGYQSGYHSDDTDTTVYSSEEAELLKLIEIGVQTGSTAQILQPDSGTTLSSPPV

SMILES: COc1cc2ncnc(Nc3ccc4oc(C(=O)/C=C/c5ccc(Br)cc5)cc4c3)c2cc1OC
IC50 (HeLa): 24.8 µM
IC50 (HCC1806 [1]): 18.4 µM
IC50 (A549): > 25 µM

SMILES: COc1cc2ncnc(Nc3ccc4oc(C(=O)/C=C/c5ccc(N6CCOCC6)cc5)cc4c3)c2cc1OC
IC50 (HeLa): > 25 µM
IC50 (HCC1806 [1]): > 25 µM
IC50 (A549): > 25 µM

SMILES: COc1cc2ncnc(Nc3ccc4oc(C(=O)/C=C/c5ccccc5)cc4c3)c2cc1OC
IC50 (HeLa): 3.18 µM
IC50 (HCC1806 [1]): 7.03 µM
IC50 (A549): 21.6 µM

SMILES: COc1cc2ncnc(Nc3ccc4oc(C(=O)/C=C/c5ccccn5)cc4c3)c2cc1OC
IC50 (HeLa): > 25 µM
IC50 (HCC1806 [1]): > 25 µM
IC50 (A549): > 25 µM

inhibition [2]: 38%
inhibition [7]: 10%
inhibition [10]: 16%
SMILES: COc1cc(/C=C/C(=O)c2cc3cc(Nc4ncnc5cc(OC)c(OC)cc45)ccc3o2)cc(OC)c1
IC50 (HeLa): 5.61 µM
Activity (HCC1806 [3]): 29.4%
Activity (HCC1806 [4]): 6.91%
Activity (HCC1806 [5]): 9.05%
Activity (HCC1806 [6]): 47.7%
Activity (HCC1806 [8]): 10%
IC50 (HCC1806 [1]): 5.93 µM
IC50 (A549): > 25 µM
Activity (HCC1806 [9]): 12.8%
Activity (HCC1806 [11]): 6.44%
Activity (HCC1806 [12]): 77.6%

SMILES: COc1cc2ncnc(Nc3ccc4oc(C(=O)/C=C/c5ccc(Cl)cc5)cc4c3)c2cc1OC
IC50 (HeLa): > 25 µM
IC50 (HCC1806 [1]): > 25 µM
IC50 (A549): > 25 µM

SMILES: COc1cc2ncnc(Nc3ccc4oc(C(=O)/C=C/c5ccc(-n6cccn6)cc5)cc4c3)c2cc1OC
IC50 (HeLa): > 25 µM
IC50 (HCC1806 [1]): > 25 µM
IC50 (A549): > 25 µM

SMILES: COc1cc2ncnc(Nc3ccc4oc(C(=O)/C=C/c5ccc(C)o5)cc4c3)c2cc1OC
IC50 (HeLa): > 25 µM
IC50 (HCC1806 [1]): > 25 µM
IC50 (A549): > 25 µM

SMILES: COc1cc2ncnc(Nc3ccc4oc(C(=O)/C=C/c5c[nH]c6ccccc56)cc4c3)c2cc1OC
IC50 (HeLa): 4.95 µM
IC50 (HCC1806 [1]): 9.52 µM
IC50 (A549): > 25 µM

SMILES: COc1cc2ncnc(Nc3ccc4oc(C(=O)/C=C/c5c[nH]c6ccc(Br)cc56)cc4c3)c2cc1OC
IC50 (HeLa): > 25 µM
IC50 (HCC1806 [1]): > 25 µM
IC50 (A549): > 25 µM

SMILES: COc1cc2ncnc(Nc3ccc4oc(C(=O)/C=C/c5ccc(F)c(F)c5)cc4c3)c2cc1OC
IC50 (HeLa): > 25 µM
IC50 (HCC1806 [1]): 16.6 µM
IC50 (A549): > 25 µM

SMILES: COc1cc2ncnc(Nc3ccc4oc(C(=O)/C=C/c5ccncc5)cc4c3)c2cc1OC
IC50 (HeLa): 6.36 µM
IC50 (HCC1806 [1]): 6.4 µM
IC50 (A549): > 25 µM

SMILES: COc1cc2ncnc(Nc3ccc4oc(C(=O)/C=C/c5ccc(N(C)C)cc5)cc4c3)c2cc1OC
IC50 (HeLa): > 25 µM
IC50 (HCC1806 [1]): > 25 µM
IC50 (A549): > 25 µM

SMILES: COc1cc2ncnc(Nc3ccc4oc(C(=O)/C=C/c5cccs5)cc4c3)c2cc1OC
IC50 (HeLa): > 25 µM
IC50 (HCC1806 [1]): > 25 µM
IC50 (A549): > 25 µM

SMILES: COc1cc2ncnc(Nc3ccc4oc(C(=O)/C=C/c5ccc(N6CCN(C)CC6)cc5)cc4c3)c2cc1OC
IC50 (HeLa): > 25 µM
IC50 (HCC1806 [1]): > 25 µM
IC50 (A549): > 25 µM

SMILES: COc1cc2ncnc(Nc3ccc4oc(C(=O)/C=C/c5cc6ccccc6o5)cc4c3)c2cc1OC
IC50 (HeLa): > 25 µM
IC50 (HCC1806 [1]): 17.1 µM
IC50 (A549): > 25 µM

SMILES: COc1ccc(/C=C/C(=O)c2cc3cc(Nc4ncnc5cc(OC)c(OC)cc45)ccc3o2)cc1OC
IC50 (HeLa): > 25 µM
IC50 (HCC1806 [1]): > 25 µM
IC50 (A549): > 25 µM

SMILES: COc1cc2ncnc(Nc3ccc4oc(C(=O)/C=C/c5ccc(O)cc5)cc4c3)c2cc1OC
IC50 (HeLa): 6.19 µM
IC50 (HCC1806 [1]): 6.6 µM
IC50 (A549): 6.27 µM
